From ChEMBL document CHEMBL1269008, “Electron density guided fragment-based lead discovery of ketohexokinase inhibitors” (J Med Chem, 2010)
In brackets after ≈: the same amount, converted by molar mass.

Columns and labels:
[1] = molecular target: T1, Cytochrome P450 1A2 (Homo sapiens, UniProt P05177); assay: Inhibition of human recombinant CYP1A2; format: ADME
T1 sequence (P05177 whole entry): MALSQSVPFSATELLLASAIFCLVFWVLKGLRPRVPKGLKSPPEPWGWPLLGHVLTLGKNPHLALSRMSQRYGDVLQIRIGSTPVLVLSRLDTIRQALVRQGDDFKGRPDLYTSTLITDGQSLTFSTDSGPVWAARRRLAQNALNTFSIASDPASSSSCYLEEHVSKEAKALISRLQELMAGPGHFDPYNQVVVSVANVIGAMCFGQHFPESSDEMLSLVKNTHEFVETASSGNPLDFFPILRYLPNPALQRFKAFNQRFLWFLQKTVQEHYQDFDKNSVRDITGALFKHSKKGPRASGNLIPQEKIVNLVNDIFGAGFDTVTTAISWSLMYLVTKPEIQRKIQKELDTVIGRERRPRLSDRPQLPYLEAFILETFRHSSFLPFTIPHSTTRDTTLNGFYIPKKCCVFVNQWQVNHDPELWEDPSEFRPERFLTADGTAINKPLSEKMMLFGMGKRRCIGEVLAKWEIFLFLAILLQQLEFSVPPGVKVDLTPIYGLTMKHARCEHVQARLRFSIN

[2] = Clearance in Sprague-Dawley rat at 2 mg/kg, iv and 10 mg/kg, po; format: ADME, organism-based; conditions: in vivo
How it was run: (§1)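 Male SPF Sprague-Dawley rats (~250 g), n=4, vehicle 20% HPBCD at pH 4.5. Dosing was 2.0 mg/kg iv into the jugular vein, with blood taken at 7 and 20 min and 1, 2, 4, 8 and 24 h. Oral arm was 10 mg/kg by gastric intubation. Parameters came from each animal's plasma profile.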

[3] = molecular target: Cytochrome P450 2C19 (Homo sapiens, UniProt P33261); assay: Inhibition of human recombinant CYP2C19; format: ADME
[4] = AUClast in Sprague-Dawley rat at 10 mg/kg, po; format: ADME, organism-based; parameters: time 0 - last, dose 10 mg/kg, route oral; conditions: plasma
How it was run: (§2)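 Male SPF Sprague-Dawley rats (~250 g), n=4. HCl salt dissolved in 20% HPBCD, adjusted to pH 4.5 with NaOH. 10 mg/kg by gastric intubation. Blood sampled at 0.5, 1, 2, 4, 8 and 24 h. Parameters derived from each animal's plasma concentration-time profile by limited PK analysis.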

[5] = Aqueous solubility of the compound in water; format: physicochemical
[6] = Aqueous solubility of the compound in […]; format: physicochemical
[7] = molecular target: Cytochrome P450 2D6 (Homo sapiens, UniProt P10635); assay: Inhibition of human recombinant CYP2D6; format: ADME
[8] = molecular target: 5-hydroxytryptamine receptor 7 (Homo sapiens) (UniProt P34969); assay: Inhibition of 5HT7 at 10 uM
[9] = molecular target: 5-hydroxytryptamine receptor 2B (Homo sapiens) (UniProt P41595); assay: Inhibition of 5HT2B at 10 uM
[10] = molecular target: Cytochrome P450 3A4 (Homo sapiens, UniProt P08684); assay: Inhibition of human recombinant CYP3A4; format: ADME
[11] = Metabolic stability in rat liver microsomes after 10 mins; format: ADME, Microsome; conditions: read-out: Stability
[12] = Metabolic stability in human liver microsomes after 10 mins; format: ADME, Microsome; conditions: read-out: Stability
[13] = Oral bioavailability in Sprague-Dawley rat at 10 mg/kg; format: ADME, organism-based; conditions: in vivo; how it was run: as §2
[14] = Volume of distribution in Sprague-Dawley rat at 2 mg/kg, iv and 10 mg/kg, po; format: ADME, organism-based; conditions: in vivo; how it was run: as §1
[15] = Aqueous solubility of the compound in phosphate buffered saline at pH 2; format: physicochemical
[16] = Permeability from apical to basolateral side of human Caco-2 cells; format: ADME, cell-based
How it was run: (§3)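 Caco-2 monolayers cultured 21 days on Transwells. Compound at 10 μM in HBSS with 25 mM HEPES pH 7.4, added to the apical or basolateral side. Lucifer Yellow in donor buffer checked monolayer integrity. After 1 h at 37 °C, both chambers were sampled into acetonitrile with internal standard and measured by LC-MS/MS to calculate Papp.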

[17] = Aqueous solubility of the compound in phosphate buffered saline at pH 7.4; format: physicochemical
[18] = Permeability from basolateral to apical side of human Caco-2 cells; format: ADME, cell-based; how it was run: as §3
[19] = molecular target: T2, 5-hydroxytryptamine receptor 1A (Homo sapiens) (UniProt P08908); assay: Inhibition of 5HT1A at 10 uM
T2 sequence (whole entry): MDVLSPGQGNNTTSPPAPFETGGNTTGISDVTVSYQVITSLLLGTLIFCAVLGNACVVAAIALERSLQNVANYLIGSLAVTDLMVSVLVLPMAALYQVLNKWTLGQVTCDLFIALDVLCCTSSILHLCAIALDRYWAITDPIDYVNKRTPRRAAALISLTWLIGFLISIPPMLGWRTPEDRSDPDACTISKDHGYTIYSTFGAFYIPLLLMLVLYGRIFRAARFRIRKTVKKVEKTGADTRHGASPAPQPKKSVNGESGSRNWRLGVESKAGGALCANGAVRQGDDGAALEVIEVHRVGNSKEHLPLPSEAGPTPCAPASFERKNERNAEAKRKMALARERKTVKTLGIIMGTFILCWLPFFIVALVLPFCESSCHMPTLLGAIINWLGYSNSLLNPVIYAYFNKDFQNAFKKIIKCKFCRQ

[20] = Cmax in Sprague-Dawley rat at 10 mg/kg, po; format: ADME, organism-based; parameters: dose 10 mg/kg, route oral; conditions: in vivo; how it was run: as §2
[21] = Inhibition of PKA at 10 uM
How it was run: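 Commercial panel of 200 protein kinases, with compound at 10 μM and ATP at 10 μM. Percent inhibition is from a single concentration.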

[22] = molecular target: Cytochrome P450 2C9 (Homo sapiens, UniProt P11712); assay: Inhibition of human recombinant CYP2C9; format: ADME
Cytochrome P450 2C9, sequence (P11712 whole entry): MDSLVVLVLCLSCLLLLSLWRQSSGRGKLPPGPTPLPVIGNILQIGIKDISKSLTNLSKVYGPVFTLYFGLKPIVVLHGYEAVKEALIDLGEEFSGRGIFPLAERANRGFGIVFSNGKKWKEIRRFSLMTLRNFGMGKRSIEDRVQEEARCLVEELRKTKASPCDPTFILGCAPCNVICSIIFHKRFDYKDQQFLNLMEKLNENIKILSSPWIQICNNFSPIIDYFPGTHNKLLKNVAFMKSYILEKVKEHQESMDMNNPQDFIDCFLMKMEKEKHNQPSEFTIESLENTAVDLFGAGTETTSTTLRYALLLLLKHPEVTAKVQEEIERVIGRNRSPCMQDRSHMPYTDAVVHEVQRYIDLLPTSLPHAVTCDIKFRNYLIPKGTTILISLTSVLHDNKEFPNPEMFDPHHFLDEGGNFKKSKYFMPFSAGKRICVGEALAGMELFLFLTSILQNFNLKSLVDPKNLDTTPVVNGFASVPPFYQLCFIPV

5-hydroxytryptamine receptor 7 (Homo sapiens), sequence (P34969 whole entry): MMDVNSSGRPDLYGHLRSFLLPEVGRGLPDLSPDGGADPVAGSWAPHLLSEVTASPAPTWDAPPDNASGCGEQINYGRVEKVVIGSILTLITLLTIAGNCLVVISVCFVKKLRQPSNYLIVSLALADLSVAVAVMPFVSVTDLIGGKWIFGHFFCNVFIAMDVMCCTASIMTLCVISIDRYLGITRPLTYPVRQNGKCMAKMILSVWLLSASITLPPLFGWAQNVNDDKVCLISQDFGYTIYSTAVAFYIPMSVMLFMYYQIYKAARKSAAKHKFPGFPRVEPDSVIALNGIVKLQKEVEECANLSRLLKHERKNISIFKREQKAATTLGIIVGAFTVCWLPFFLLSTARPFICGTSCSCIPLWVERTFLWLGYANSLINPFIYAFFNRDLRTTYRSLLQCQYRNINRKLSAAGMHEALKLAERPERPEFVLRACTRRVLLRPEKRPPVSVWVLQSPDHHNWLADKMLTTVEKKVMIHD
Cytochrome P450 2D6, sequence (P10635 whole entry): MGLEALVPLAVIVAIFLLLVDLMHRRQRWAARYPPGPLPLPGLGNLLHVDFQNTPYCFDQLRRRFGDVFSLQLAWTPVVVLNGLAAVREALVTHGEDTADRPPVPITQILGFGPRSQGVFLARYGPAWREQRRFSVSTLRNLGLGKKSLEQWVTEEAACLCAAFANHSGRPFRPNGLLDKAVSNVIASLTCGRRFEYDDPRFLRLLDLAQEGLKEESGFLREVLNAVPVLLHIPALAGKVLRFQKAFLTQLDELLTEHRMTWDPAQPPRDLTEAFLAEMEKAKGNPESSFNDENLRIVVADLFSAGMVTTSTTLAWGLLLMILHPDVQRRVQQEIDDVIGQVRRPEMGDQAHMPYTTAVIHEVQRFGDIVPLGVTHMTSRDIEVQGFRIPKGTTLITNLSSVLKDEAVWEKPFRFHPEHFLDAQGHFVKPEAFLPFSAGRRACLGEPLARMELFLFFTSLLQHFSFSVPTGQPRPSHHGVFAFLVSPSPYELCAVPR
5-hydroxytryptamine receptor 2B (Homo sapiens), sequence (P41595 whole entry): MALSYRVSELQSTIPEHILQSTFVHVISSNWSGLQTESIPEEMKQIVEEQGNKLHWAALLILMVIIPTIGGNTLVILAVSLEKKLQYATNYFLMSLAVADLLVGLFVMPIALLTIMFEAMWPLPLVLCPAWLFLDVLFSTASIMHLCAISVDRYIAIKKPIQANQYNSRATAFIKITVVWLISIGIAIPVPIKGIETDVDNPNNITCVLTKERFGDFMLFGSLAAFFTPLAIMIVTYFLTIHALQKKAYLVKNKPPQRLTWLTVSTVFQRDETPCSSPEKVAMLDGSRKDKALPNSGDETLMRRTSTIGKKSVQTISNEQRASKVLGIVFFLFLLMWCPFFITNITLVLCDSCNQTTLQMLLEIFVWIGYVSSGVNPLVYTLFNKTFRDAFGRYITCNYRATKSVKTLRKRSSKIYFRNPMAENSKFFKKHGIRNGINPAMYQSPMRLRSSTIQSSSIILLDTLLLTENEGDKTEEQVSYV
Cytochrome P450 3A4, sequence (P08684 whole entry): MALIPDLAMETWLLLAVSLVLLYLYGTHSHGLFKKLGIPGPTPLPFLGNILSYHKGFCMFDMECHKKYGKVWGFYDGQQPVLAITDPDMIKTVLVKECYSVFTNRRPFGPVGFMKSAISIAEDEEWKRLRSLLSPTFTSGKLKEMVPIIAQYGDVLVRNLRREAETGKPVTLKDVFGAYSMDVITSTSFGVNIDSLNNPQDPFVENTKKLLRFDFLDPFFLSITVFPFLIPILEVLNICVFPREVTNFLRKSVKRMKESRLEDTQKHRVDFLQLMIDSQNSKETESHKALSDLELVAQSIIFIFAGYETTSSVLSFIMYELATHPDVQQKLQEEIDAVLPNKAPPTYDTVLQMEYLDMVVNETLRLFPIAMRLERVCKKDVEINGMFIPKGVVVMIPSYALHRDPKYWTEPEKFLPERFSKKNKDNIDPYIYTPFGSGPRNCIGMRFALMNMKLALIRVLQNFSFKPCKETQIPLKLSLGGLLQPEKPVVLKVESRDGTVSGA
Cytochrome P450 2C19, sequence (P33261 whole entry): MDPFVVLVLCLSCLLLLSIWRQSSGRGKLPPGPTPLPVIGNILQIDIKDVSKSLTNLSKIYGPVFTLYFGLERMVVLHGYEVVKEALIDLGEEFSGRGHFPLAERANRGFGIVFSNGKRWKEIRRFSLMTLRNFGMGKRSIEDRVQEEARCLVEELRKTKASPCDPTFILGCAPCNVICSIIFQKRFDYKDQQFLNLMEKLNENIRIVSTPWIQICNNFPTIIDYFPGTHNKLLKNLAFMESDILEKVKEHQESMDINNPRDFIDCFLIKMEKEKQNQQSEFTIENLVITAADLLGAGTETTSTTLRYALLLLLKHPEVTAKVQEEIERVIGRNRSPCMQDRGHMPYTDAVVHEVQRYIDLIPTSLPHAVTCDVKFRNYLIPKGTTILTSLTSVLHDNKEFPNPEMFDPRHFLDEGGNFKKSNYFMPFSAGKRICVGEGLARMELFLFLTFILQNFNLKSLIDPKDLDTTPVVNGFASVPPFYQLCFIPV

IC50 [1]: > 10 µM
clearance [2]: 11.6 mL/min/kg
IC50 [3]: > 10 µM
AUC(0-t) [4]: 9030 ng·h/mL
solubility [5]: 40.7 µM (≈ 14.9 µg/mL)
solubility [6]: 40 µM (≈ 14.7 µg/mL)
IC50 [7]: > 10 µM
inhibition [8]: 95%
inhibition [9]: 91%
IC50 [10]: > 10 µM
remaining at 10 min [11]: 95%
remaining at 10 min [12]: 96%
bioavailability [13]: 75.4%
Vd [14]: 8.53 L/kg
solubility [15]: 35.3 µM (≈ 12.9 µg/mL)
Papp A→B [16]: 1.65 ×10⁻⁶ cm/s
solubility [17]: 45.2 µM (≈ 16.6 µg/mL)
Papp B→A [18]: 9.47 ×10⁻⁶ cm/s
inhibition [19]: 83%
Cmax [20]: 529 ng/mL
inhibition [21]: 99%
IC50 [22]: > 10 µM
SMILES: CSc1nn(-c2ccccc2)c2cc(NC(=O)C3CCNCC3)ccc12
